High-throughput results from PubChem.
T cell HTS – modulates CD8 T cell binding to vesicles; 2C CD8+ T cell-vesicle binding, flow cytometry; hits give low values; response (vesicle binding), % at 7 µM; 330,000 tested, 0.068% active;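 active = response, share of CD8 T cells binding vesicles, and their 90th percentile fluorescence all below set limits, cut at about 80% in these data, passing the limit was not always enough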;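 also: values below 100% mean blocked vesicle binding to the CD8+ T cells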
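Read-out – percent CD8+ FL2 mean versus row control · System – murine 2C transgenic CD8+ T lymphocytes · Times – 1.5 h cell–vesicle binding at 37 °C, then 20 min icy labelling · Control set – naked vesicles low, QL9 vesicles with vehicle high · Detection – cytometric PE anti-B7-1 and Alexa647 anti-CD8 signals after 1% paraformaldehyde fixation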
Mcl1-Noxa inh – disrupts binding of human Mcl-1 to Noxa peptide. Q07820. TR-FRET Mcl-1/Noxa peptide binding, 2 h. inhibition, % at 21.7 µM. 220,000 tested, 1.5% active. AID 1022;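 active = compounds that cut the protein-peptide binding signal by more than 50% relative to plate controls in a single-dose test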;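 also: His-tagged Mcl-1 with rhodamine Noxa BH3 peptide and terbium anti-His antibody; 0% = Mcl-1 plus Noxa peptide wells and 100% = peptide-only wells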
Target sequence (Q07820 whole entry, looked up): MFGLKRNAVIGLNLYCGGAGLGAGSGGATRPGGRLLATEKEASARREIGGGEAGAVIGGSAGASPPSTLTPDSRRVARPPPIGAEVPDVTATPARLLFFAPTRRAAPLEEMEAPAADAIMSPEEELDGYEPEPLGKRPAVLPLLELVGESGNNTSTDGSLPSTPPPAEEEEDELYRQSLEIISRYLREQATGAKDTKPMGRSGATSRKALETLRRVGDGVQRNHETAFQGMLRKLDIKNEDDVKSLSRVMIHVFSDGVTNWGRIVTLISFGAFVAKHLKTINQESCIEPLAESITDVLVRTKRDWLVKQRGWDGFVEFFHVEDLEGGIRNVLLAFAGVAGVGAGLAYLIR
Mcl1 Bid PPI – Mcl-1/Bid interaction inhibition; Q07820; TR-FRET Mcl-1/Bid-Dy647 peptide binding, 1536-well; inhibition, % at 21.7 µM; 220,000 tested, 0.97% active;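 active = compounds that cut the binding signal by more than half at the single screening dose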;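 also: His-tagged Mcl-1 with europium anti-His antibody binding Bid BH3 peptide; 0% = Mcl-1 plus peptide wells and 100% = peptide-only wells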
Pemphigus Ab inh – human desmoglein-3 autoantibody binding inhibition. DSG3-coupled beads, scFv-anti-DSG3-GFP binding, flow cytometry; hits give low values. binding (percent of control), % at 10 µM. 310,000 tested, 0.48% active. P32926. AID 588358;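 active = binding more than 3 SD below its plate's average and above zero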;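 also: hits lower antibody fragment binding to DSG3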
MCL1-BIM inh – MCL1-BIM-BH3 interaction inhibition (human); Q07820; GST-MCL1 / FITC-Bim-BH3 fluorescence polarization; inhibition, % at 10.9 µM; 320,000 tested, 0.68% active;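 active = inhibition above the mean inhibition of all tested compounds plus 3 SD, set per campaign, cut at about 40% in these data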;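 also: 0% = DMSO wells and 100% = unlabeled Bim-BH3 peptide control; higher means more loss of mP so more displacement of Bim peptide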
Mcl-1 Bim block – inhibitors of Bim-Mcl-1 interaction, human | Q07820 | Bead-based flow cytometry, Bim peptide-Mcl-1 binding | inhibition, % at 10 µM | 190,000 tested, 0.1% active | AID 1009; in the data active = inhibition above about 40%;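 also: 0% = no compound tracer wells and 100% = peptide blocker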
The depositor's hits bear a star; i = inactive; ? = inconclusive; . = no result shown. Compounds with a hit are over-represented: about 2.3% of the library has one in this group of screens.

SMILES	T cell HTS	Mcl1-Noxa inh	Mcl1 Bid PPI	Pemphigus Ab inh	MCL1-BIM inh	Mcl-1 Bim block
CCCCn1c(N)c(N(CCOC)C(=O)C2CCN(C(=O)c3ccc(F)cc3)CC2)c(=O)[nH]c1=O	442.1	.	.	99.7	1.6	.
Cn1c(=NC(=O)c2ccccc2[N+](=O)[O-])sc2cc(S(C)(=O)=O)ccc21	205.4	0.3	-14.8	85.8*	7.0	-3.0
CCc1ccc(CCC(=O)Nc2ccc(C)cc2C)o1	661.8	37.5	84.5*	103.5	5.4	-1.0
O=[N+]([O-])c1cccc(N/N=C/c2cccc(O)c2O)c1	274.4	67.5*	-35.1	115.0	3.1	4.0
CC1CCCCN1CC(=O)Nc1ccc(N2CCCCCC2)cc1 (centres undefined)	315.0	58.5*	35.9	101.6	3.6	-7.0
CCN(Cc1ccccc1)S(=O)(=O)c1c(C)[nH]c(C)c1C(=O)N1CCCC1	853.8	.	.	96.8	-1.4	.
CN(C)C(=O)CCc1ccc2c3c([nH]c2c1)[C@]1(C)[C@@H](C(=O)N2CCCCC2)C[C@H](CC(=O)NCCCn2ccnc2)C(=O)N1CC3	.	.	.	100.2	.	.
Cn1c(C(=O)N[C@@H](C(=O)O)c2ccccc2)cc2cc(F)ccc21	188.6	.	.	95.3	3.4	.
COC(=O)Cn1ccc2cc(S(=O)(=O)N3CCCCC3)ccc21	841.2	.	.	109.3	-0.6	.
CN(C)c1ccc(Nc2nc(N)c([N+](=O)[O-])c(N3CCOCC3)n2)cc1	237.1	82.7*	-12.2	.	22.4	1.0
O=C(Nc1ccccc1)NN1CC(=O)N(c2ccc(Cl)cc2)CC1=O	485.9	-6.8	-46.8	108.7	0.1	.
COc1ccc2c(c1O)Cc1ccccc1C2=O	289.3	51.6*	1.8	101.1	21.4	0.0
CC1=NN(c2ccccc2)C(=O)/C1=C/c1c(O)n(-c2ccc(F)c(Cl)c2)[nH]c1=O	250.9	85.8*	40.5	.	5.5	-3.0
CCOc1ccccc1Nc1nnc(Cc2ccccc2Cl)c(=O)[nH]1	309.8	24.6	52.5*	99.1	12.7	-8.0
CC1c2cccn2CCN1S(=O)(=O)c1ccc(F)cc1 (centres undefined)	242.3	.	.	.	2.5	.
CC1CN(C(=O)c2cccc(C(=O)N3CC(C)OC(C)C3)c2)CC(C)O1 (centres undefined)	108.1	12.7	97.1*	99.5	-4.9	2.0
CN(C)c1ccc2c3c(cccc13)C(=O)N(c1ccccc1)C2=O	349.3	0.6	-13.9	.	77.0*	-2.0
Cc1cccc(N(C(=O)c2snc(C(N)=O)c2N)C(C(=O)NCC2CCCO2)c2ccc(N(C)C)cc2)c1C (centres undefined)	0.0*	.	.	103.6	8.1	.
Cc1ccc(C)c(N(CC(=O)N/N=C/c2ccc(-c3ccc([N+](=O)[O-])cc3)o2)S(=O)(=O)c2ccccc2)c1	45.7	30.4	-16.4	85.3*	-24.3	1.0
Nc1nonc1N/N=C/c1c(O)ccc2ccccc12	333.6	51.5*	-20.7	94.6	7.2	1.0
CCOC(=O)c1c(C)oc2ccc(O)c(CN3CCCCC3)c12	164.6	-7.5	-23.0	103.0	3.8	-1.0
Cc1ccc(-n2c(=O)c3sccc3n(CC(=O)N3CCCC3)c2=O)cc1	195.0	-10.5	-9.3	99.6	-3.0	0.0
O=S(=O)(Nc1ccc(N=Nc2ccccc2)cc1)c1ccccc1	234.5	-10.9	12.2	99.7	4.2	-3.0
CCC(SC1=Nc2ccccc2C2=NC(CC(C)C)C(=O)N12)C(=O)Nc1ccc2c(c1)OCO2 (centres undefined)	501.3	62.1*	-34.5	.	13.4	-3.0
CC(NC(=O)/C=C/c1ccco1)c1nc2ccccc2n1Cc1ccccc1F (centres undefined)	260.5	2.2	-23.7	81.0*	5.4	0.0
SMILES	T cell HTS	Mcl1-Noxa inh	Mcl1 Bid PPI	Pemphigus Ab inh	MCL1-BIM inh	Mcl-1 Bim block
CC(=O)C(C(c1ccccc1)c1c[nH]c2ccccc12)[N+](=O)[O-] (centres undefined)	79.2	.	.	107.4	-1.8	.
CCOC(=O)[C@@H]1[C@H]2COc3ccc(Br)cc3[C@H]2N2C(=O)N(c3ccc(F)cc3)C(=O)[C@@]12C	262.5	.	.	100.6	4.4	.
Cc1ccccc1C(=O)Nc1cccc(-c2ccc3nncn3n2)c1	319.5	3.5	-4.9	86.3	-3.4	3.0
O=C(Nc1cccc(S(=O)(=O)N2CCOCC2)c1)c1c2c(nc3ccccc13)CCC2	309.5	73.8*	-50.8	94.3	29.8	0.0
Oc1c(Br)cc(CNC2CCCCC2)cc1Br	.	.	.	108.9	.	.
OC(C#Cc1ccccn1)c1cccs1 (centres undefined)	346.7	8.0	-13.4	101.3	43.6*	-4.0
O=C(Nc1ccccc1F)c1cc(S(=O)(=O)N2CCOCC2)cs1	399.4	.	.	?	-1.1	.
Nc1ccc(C(=O)OCC(=O)NC(=O)c2ccccc2)cc1[N+](=O)[O-]	739.3	.	.	97.8	4.2	.
COc1ccc(CN2CCc3ccccc3C2)cc1Br	225.1	.	.	122.1	-0.4	.
O=C(NC(=S)Nc1cccc(O)c1)C12CC3CC(CC(C3)C1)C2	.	.	.	98.2	.	.
O=C(CSc1nccc(=O)[nH]1)c1c[nH]c2ccccc12	603.3	-3.3	19.9	95.7	-1.4	.
COC(=O)c1c(NC(=O)CC2Nc3cc(C)c(C)cc3NC2=O)sc(C)c1C (centres undefined)	202.4	64.2*	61.5*	134.9	-8.6	-4.0
NC(CSC(c1ccccc1)(c1ccccc1)c1cccc2ccccc12)C(=O)O (centres undefined)	.	.	.	94.6	.	.
COC(=O)c1ccccc1NC(=O)N1CSC[C@H]1C(=O)OC	222.3	25.5	-2.4	.	11.1	0.0
O=C(CSc1nnc2c(n1)[nH]c1ccccc12)NCc1ccco1	250.5	73.3*	-26.6	106.1	12.5	-6.0
CCCCCCc1nc(C(N)=O)c2[nH]c(=O)n(-c3ccccc3F)c2n1	i	.	.	62.4*	-6.3	.
COc1ccc(Cl)cc1-n1c(C)cc(C=O)c1C	241.2	6.4	-9.0	100.3	-9.9	44.0*
CCOc1ccc(OCc2ccc(C(=O)OCc3ccccn3)o2)cc1	424.7	-4.9	-6.4	40.2*	5.3	-8.0
CC(C)C(=O)NC(=S)Nc1sc2c(c1C(N)=O)CCCC2	284.5	64.3*	-80.4	99.2	22.4	0.0
O=C(Nc1ccc2c(c1)OCO2)c1n[nH]c(=O)c2ccccc12	718.2	35.1	-74.9	100.7	7.4	.
CCN(CC)S(=O)(=O)c1ccc(S(=O)(=O)N(Cc2ccccn2)Cc2ccco2)cc1	295.4	11.6	-2.1	103.2	4.0	3.0
ClCC1=Nc2cccc3cccc(c23)N1	53.2	58.0*	-75.0	.	19.3	.
Cc1cccc(-n2c(SCC(=O)Nc3nnc(C)s3)nnc2-c2ccoc2C)c1	238.7	-4.0	67.3*	82.7	3.8	-8.0
